≈ marks a conversion by molar mass, not a printed value. Calls of active or inactive are those of the source. The calls are words filed in the database; no cut-off is given here.
Tests used:
Streptococcus gordonii [1] = assay: Increase in pbp2X gene expression in penicillin-resistant Streptococcus gordonii with penicillin binding protein PR1_2 evolved mutation assessed as relative luciferase units relative to control; format: functional
In short: (§1)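 pbp promoter–luc transcriptional fusions integrated into the chromosome of resistant strain PR1_2evolved. Cells grown at 37°C in BHI without aeration from a 1/100 overnight inoculum. Penicillin G at 1/2× or 1/8× MIC added at OD620 0.12. Samples taken into sodium citrate pH 5.5, with 1 mM D-luciferin solution in glycylglycine/MgSO4 buffer added. Light read 10 s at 22°C; RLU normalised to OD620, expressed as % of untreated; means of six experiments.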

Streptococcus gordonii [2] = assay: Effect on pbp2X gene expression in penicillin-resistant Streptococcus gordonii with penicillin binding protein PR1_2 evolved mutation assessed as relative luciferase units relative to control; format: functional, organism-based; in short: as §1
Streptococcus gordonii [3] = assay: Antibacterial activity against wild type penicillin-susceptible Streptococcus gordonii at 2 times MIC; format: functional, organism-based
In short: (§2)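 S. gordonii was grown at 37°C in BHI broth without aeration from a 1/100 inoculum of an overnight culture. Penicillin G was added once OD620 reached 0.12, and growth was followed by OD620 against an untreated culture.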

Streptococcus gordonii [4] = assay: Antibacterial activity against Streptococcus gordonii with penicillin binding protein mutation; format: functional
Streptococcus gordonii [5] = assay: Effect on pbp2B gene expression in penicillin-resistant Streptococcus gordonii with penicillin binding protein PR1_2 evolved mutation assessed as relative luciferase units relative to control; format: functional, organism-based; in short: as §1
Streptococcus gordonii [6] = assay: Increase in pbp2A gene expression in penicillin-resistant Streptococcus gordonii with penicillin binding protein PR1_2 evolved mutation at 1/2 times MIC assessed as relative luciferase units relative to control; format: functional, organism-based; in short: as §1
Streptococcus gordonii [7] = assay: Increase in pbp1A gene expression in penicillin-resistant Streptococcus gordonii with penicillin binding protein PR1_2 evolved mutation assessed as relative luciferase units relative to control; format: functional; in short: as §1
Streptococcus gordonii [8] = assay: Increase in pbp1B gene expression in penicillin-resistant Streptococcus gordonii with penicillin binding protein PR1_2 evolved mutation assessed as relative luciferase units relative to control; format: functional; in short: as §1
Streptococcus gordonii [9] = assay: Antibacterial activity against penicillin-resistant Streptococcus gordonii with penicillin binding protein PR1_2 evolved mutation; format: functional
Streptococcus gordonii [10] = assay: Increase in pbp1A gene expression in penicillin-resistant Streptococcus gordonii with penicillin binding protein PR1_2 evolved mutation at 1/2 times MIC assessed as relative luciferase units relative to control; format: functional, organism-based; in short: as §1
Streptococcus gordonii [11] = assay: Increase in pbp2A gene expression in penicillin-resistant Streptococcus gordonii with penicillin binding protein PR1_2 evolved mutation assessed as relative luciferase units relative to control; format: functional; in short: as §1
Streptococcus gordonii [12] = assay: Antibacterial activity against Streptococcus gordonii with non penicillin binding protein mutation; format: functional
Streptococcus gordonii [13] = assay: Induction of pbp2A gene expression in wild type penicillin-susceptible Streptococcus gordonii assessed as relative luciferase units relative to control; format: functional, organism-based
In short: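 The pbp2A promoter was fused to promoterless luc on the chromosome (integrative pJDC9) in S. gordonii grown in BHI at 37°C, and penicillin G was added at OD620 0.12. Samples of 100 µl went into sodium citrate pH 5.5, then 50 µl of 1 mM D-luciferin in glycylglycine/MgSO4 buffer was added. Light was read for 10 s after a 2 s delay at 22°C, normalized to OD620, and expressed as % of the untreated culture.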

Streptococcus gordonii [14] = assay: Increase in pbp1A gene expression in penicillin-resistant Streptococcus gordonii with penicillin binding protein PR1_2 evolved mutation at 1/8 times MIC assessed as relative luciferase units relative to control; format: functional, organism-based; in short: as §1
Streptococcus gordonii [15] = assay: Increase in pbp2B gene expression in penicillin-resistant Streptococcus gordonii with penicillin binding protein PR1_2 evolved mutation assessed as relative luciferase units relative to control; format: functional; in short: as §1
Streptococcus gordonii [16] = assay: Antibacterial activity against wild type penicillin-susceptible Streptococcus gordonii at 4 times MIC; format: functional, organism-based; in short: as §2

With `CC1(C)S[C@@H]2[C@H](NC(=O)Cc3ccccc3)C(=O)N2[C@H]1C(=O)O` [PENICILLIN G] as the compound, how does the Activity (Streptococcus gordonii [1]) read?
Its Activity is 2.1.

What about the Activity (Streptococcus gordonii [2]) of the same compound?
Its Activity is “Active”.

And the Activity (Streptococcus gordonii [3])?
The Activity was “Active”.

What about the MIC (Streptococcus gordonii [4]) of the same compound?
Its MIC is 0.5 µg/mL (≈ 1.5 µM).

And the Activity (Streptococcus gordonii [5])?
The Activity was “inactive”.

And the Activity (Streptococcus gordonii [6])?
Its Activity is “Active”.

What about the Activity (Streptococcus gordonii [7]) of the same compound?
The Activity was 1.55.

What about the Activity (Streptococcus gordonii [8]) of the same compound?
The Activity was 0.7.

What about the MIC (Streptococcus gordonii [9]) of the same compound?
The MIC was 2 µg/mL (≈ 5.98 µM).

What about the Activity (Streptococcus gordonii [10]) of the same compound?
Its Activity is “Active”.

What about the Activity (Streptococcus gordonii [11]) of the same compound?
Its Activity is 1.59.

What about the MIC (Streptococcus gordonii [12]) of the same compound?
The MIC was 0.008 µg/mL (≈ 0.0239 µM).

What about the Activity (Streptococcus gordonii [13]) of the same compound?
Its Activity is “Active”.

And the Activity (Streptococcus gordonii [14])?
The Activity was “Active”.

What about the Activity (Streptococcus gordonii [15]) of the same compound?
The Activity was 1.39.

What about the Activity (Streptococcus gordonii [16]) of the same compound?
The Activity was “Active”.

Source: ChEMBL document CHEMBL1155142, “Promoter and transcription analysis of penicillin-binding protein genes in Streptococcus gordonii” (2007)
